Screening data: PubChem, several laboratories
Shown are actives, neighbours in structure and some others; about 2.4% of the full set was active somewhere.
MC4R antag cAMP: MC4R antagonists of cAMP signaling, primary screen, cell-based, TR-FRET, antagonist arm of biased-ligand search; Melanocortin receptor 4 (Homo sapiens), P32245; MC4R-expressing cells, MTII-stimulated cAMP, LANCE TR-FRET; inhibition, % at 6.5 µM; 0.48% of 360,000 active;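 active = inhibition above its plate's cutoff, the mean of tested wells on that plate plus 3 SD, cut at about 29% in these data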;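 also: 0% = Melanotan II alone and 100% = Melanotan II plus saturating MCL0020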
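Material: U2OS-MC4R stable cell line | Reagent: Melanotan II challenge after compound preincubation | Doses: One concentration, 6.5 µM nominal | Incubation: 30-min compound preincubation, 1-h Melanotan II challenge, 1-h detection, room temperature | Signal: TR-FRET cAMP assay | Replicates: One well per compound, no replicates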
TbMetRS inhib: T. brucei MetRS inhibitors, primary screen, biochemical, luminescence | methionyl-tRNA synthetase (Trypanosoma brucei brucei) | 0.4% of 360,000 active | inhibition, % at 11.9 µM | purified T. brucei MetRS, ATP depletion, Kinase-Glo luminescence;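 active = inhibition above a per-plate cutoff of the control wells' mean inhibition plus 3 SD, cut at about 5.5% in these data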;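 also: 0% = DMSO wells median and 100% = median of wells with control inhibitor compound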
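Assay system: T. brucei methionyl-tRNA synthetase, purified | Medium: HEPES buffer with MgCl2, KCl, DTT, spermine, BSA, pyrophosphatase | Compound: 11.9 µM single point | Incubation: 15 min enzyme-compound preincubation, 2 h reaction, 10 min detection, 25 °C | Measured by: Kinase-Glo luciferase luminescence reporting remaining unconsumed ATP | Measure: % inhibition normalized to control-well medians | Replication: Singlicate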
aDG glyco up: activators of alpha-DG glycosylation, primary screen, uHTS, Pro5-aDG cells, AlphaScreen. activation, % at 10 µM. 0.22% of 360,000 active. alpha-DG glycosylation AlphaScreen (IIH6); 0% Pro5, 100% B10-LARGE cell signal. AID 624168, 2012;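 active = activation of at least 8% versus controls, or a plate z-score of at least 8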;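 also: Pro5 are CHO cells carrying HIG-tagged alpha-DG that lacks glycosylation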
MC4R barr agon: MC4R agonists recruiting beta-arrestin, primary screen, cell-based, luminescence, agonist arm of biased-ligand search; Melanocortin receptor 4 (Homo sapiens), P32245; U2OS MC4R beta-arrestin complementation; percent of melanotan II response, DMSO zero; activation, % at 8.9 µM; 0.98% of 360,000 active; AID 540308, 2011;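 active = activation above a per-plate cutoff, the mean activation of sample wells on that plate plus 3 SD, cut at about 8% in these data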
NTR1 ag: agonists of human NTR1, primary screen, imaging, U2OS cells, beta-arrestin-GFP, high content. Neurotensin receptor type 1 (Homo sapiens), P30989. 0.17% of 330,000 active. AID 493036, 2011. NTR1-U2OS beta-arrestin-GFP spot imaging, agonist mode. activation, % at 20 µM;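 active = activation at or above 40% of the spot to cytoplasm intensity ratio, with at least 20 cells analyzed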;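 also: 0% = DMSO without peptide and 100% = 100 nM NTR1 peptide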
Target sequence (P30989 whole entry, looked up): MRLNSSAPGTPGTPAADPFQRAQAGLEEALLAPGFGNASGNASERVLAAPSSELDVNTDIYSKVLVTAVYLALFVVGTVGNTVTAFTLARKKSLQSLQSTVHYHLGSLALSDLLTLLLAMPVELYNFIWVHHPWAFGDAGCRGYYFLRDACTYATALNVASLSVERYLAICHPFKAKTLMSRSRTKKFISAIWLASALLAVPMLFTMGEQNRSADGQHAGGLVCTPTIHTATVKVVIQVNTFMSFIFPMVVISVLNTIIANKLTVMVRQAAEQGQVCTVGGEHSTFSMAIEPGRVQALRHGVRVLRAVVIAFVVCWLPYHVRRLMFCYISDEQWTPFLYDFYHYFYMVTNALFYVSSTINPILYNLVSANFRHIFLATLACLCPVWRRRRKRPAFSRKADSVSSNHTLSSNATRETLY
H9c2 TAG inh: inhibitors of triacylglycerol accumulation, primary screen, cell-based, uHTS, fluorescence, H9c2; H9c2 cells, Nile Red lipid (TAG) fluorescence; cells loaded with 200 µM oleic acid; inhibition, % at 12.5 µM; 0.66% of 230,000 active; AID 651582, 2012;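 active = pattern-corrected inhibition of lipid staining of at least 50% with the nuclear-stain viability signal not falling by more than 50%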;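 also: 0% = DMSO wells and 100% = triacsin C control wells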
Tb MetRS conf: T. brucei MetRS inhibitors, confirmation, biochemical, luminescence | shares compounds with TbMetRS inhib | T. brucei MetRS enzyme, luminescence (ATP depletion) | inhibition, % at 11.9 µM | 93% of 1,400 active | AID 624412, 2012; in the data active = inhibition above about 7%
Jurkat cytotox: Jurkat T cell cytotoxicity, cytotoxicity control for T. brucei MetRS inhibitor project, luminescence, high throughput; 12% of 1,400 active; Jurkat cells viability, ATP luminescence; shares compounds with TbMetRS inhib; inhibition, % at 8.3 µM; in the data active = inhibition above about 15%;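 also: 0% = vehicle and 100% = reference inhibitor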
TbMetRS FP orth: T. brucei MetRS inhibitors, orthogonal assay for T. brucei MetRS inhibitor project, biochemical, fluorescence polarization; shares compounds with TbMetRS inhib; purified T. brucei MetRS; inhibition, % at 11.9 µM; 44% of 1,400 active; in the data active = inhibition above about 17%;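 also: 0% = vehicle wells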
* = called active by the depositor; · = no result shown.

SMILES	MC4R antag cAMP	TbMetRS inhib	aDG glyco up	MC4R barr agon	NTR1 ag	H9c2 TAG inh	Tb MetRS conf	Jurkat cytotox	TbMetRS FP orth
CCOc1ccc(C2=Nn3c(nnc3-c3ccccc3OC)SC2)cc1	-21.3	-0.4	-0.3	-2.5	·	·	·	·	·
O=C(CC[C@H]1O[C@@H](n2cnc3c(NC(=O)c4ccccc4)ncnc32)[C@H](O)[C@@H]1O)NCc1nc2ccccc2[nH]1	·	1.2	0.2	·	·	·	·	·	·
O=c1[nH]c(CSc2ncc(C(F)(F)F)cc2Cl)nc2ccccc12	1.8	53.2*	0.4	0.0	0.3	8.2	76.8*	11.0	54.1*
Cc1cnc(CNC(=O)C2CCC(=O)N(Cc3ccc(Cl)cc3)C2)[nH]1 (configuration not stated)	6.3	31.7*	-0.4	-0.7	-1.0	-11.5	68.6*	-0.7	35.6*
Cc1cc(C)cc(N(CC(=O)Nc2ccc(Br)cc2)S(=O)(=O)c2c(C)[nH]c(=O)[nH]c2=O)c1	-4.6	49.0*	-0.6	-3.6	2.9	·	75.8*	-1.1	45.3*
COc1cc(NC(=O)Nc2cccc([N+](=O)[O-])c2)cc(OC)c1	8.0	-0.3	0.2	0.3	5.4	-2.6	·	·	·
C#Cc1ccc([C@H]2C=C(C(=O)NCc3nc4ccccc4[nH]3)O[C@@H](OCc3ccc(CO)cc3)C2)cc1	6.1	31.7*	-0.3	-0.9	-0.7	·	84.8*	-0.2	68.1*
O=C(c1ccncc1)c1ccc(N2CCN(C3CC(=O)N(Cc4cccs4)C3=O)CC2)cc1 (configuration not stated)	11.0	6.6*	0.1	0.6	1.1	-14.0	14.2*	11.2	6.0
COCCCN1CC(=O)N2C(c3cccc(OC)c3)c3[nH]c4ccccc4c3C[C@H]2C1=O (some centres not stated)	11.6	11.5*	-0.1	-1.4	-1.4	·	24.4*	3.5	6.1
O=c1[nH]c(Cc2cccc(C(F)(F)F)c2)nc2ccccc12	5.0	51.1*	1.0	9.0*	-0.1	·	55.5*	-4.5	26.7*
CN(C)/C=C/C(=O)c1ccc(Br)s1	16.8	0.3	0.2	1.3	1.5	-4.1	·	·	·
COCCN1CC(=O)N2C(c3cccc(OC)c3)c3[nH]c4ccccc4c3C[C@H]2C1=O (some centres not stated)	2.0	11.4*	0.0	-0.8	0.3	·	24.3*	-0.4	7.0
C=CCc1cccc(CNc2nc3ccccc3n2C(C)C)c1O	1.7	6.7*	0.8	0.5	6.5	·	10.8*	9.0	0.5
COc1ccc(CN2CCC[C@]3(N[C@H](c4ccc(OC)cc4)[C@@H]4C(=O)N(Cc5ccccc5)C(=O)[C@@H]43)C2=O)cc1	3.2	-0.2	0.1	0.2	·	1.6	·	·	·
CSC[C@H]1CN(CCc2ccccc2)C(=O)[C@@H]1CC(=O)Nc1ccc(Br)cc1	2.0	15.2*	-0.1	5.2	·	-3.6	37.2*	6.8	12.3
CCOc1ccc(C(=O)C(CN2CCOCC2)c2ccccc2)cc1 (configuration not stated)	2.1	0.9	1.4	-1.7	·	·	·	·	·
O=C(NCc1cc(Br)cc(Br)c1OC(=O)c1ccccc1[N+](=O)[O-])c1ccccc1	0.8	23.2*	0.8	-1.6	3.8	·	27.5*	14.2	19.6*
O=C(N=Nc1c(O)[nH]c2ccc(Br)cc12)c1ccccc1-n1cccc1	-27.3	8.6*	-0.7	-0.8	21.9	·	26.3*	75.8*	12.5
O=C(O)c1ccc(N2C(=O)CC(SC(=NCc3ccc4c(c3)OCO4)Nc3ccccc3)C2=O)cc1 (configuration not stated)	-12.3	-0.5	0.0	0.0	1.4	0.6	·	·	·
O=C(Nn1c(-c2ccc(Br)cc2)nc2ccccc2c1=O)c1ccc([N+](=O)[O-])cc1	-4.1	8.7*	0.3	-0.2	2.8	1.8	18.1*	5.6	4.2
CC(=O)Nc1cc(-c2cccc(C(=O)N(C)C)c2)cn2c(-c3ccccc3)cnc12	14.5	0.3	-0.3	1.3	·	6.8	·	·	·
CN1CCN(c2ncnc3c2ncn3[C@H]2CN(Cc3ccc(Cl)cc3)C[C@@H](CO)O2)CC1	-7.0	-0.3	0.2	2.0	·	17.7	·	·	·
Cc1ccc2[nH]cc(S(=O)(=O)c3ccc(C)c(C)c3)c(=O)c2c1	0.4	6.8*	0.2	-0.1	-0.5	·	38.1*	3.9	8.7
COc1cccc(-c2cnc(C(O)c3cc(F)cc(Cl)c3)[nH]2)c1 (configuration not stated)	4.5	19.6*	0.0	-0.4	·	-14.9	40.1*	0.1	18.4*
O=C1[C@@H](c2ccccc2)CC[C@@H]2C=CC[C@H]3CCN1[C@@H]32	·	-0.5	-0.3	·	·	·	·	·	·
SMILES	MC4R antag cAMP	TbMetRS inhib	aDG glyco up	MC4R barr agon	NTR1 ag	H9c2 TAG inh	Tb MetRS conf	Jurkat cytotox	TbMetRS FP orth
CC(C)Cc1nnc(NC(=O)Nc2ccccc2)s1	5.6	16.3*	-0.1	5.8	-0.4	5.0	31.8*	-3.9	10.8
COc1ccc(C(CNC(=O)Nc2ccc(Cl)cc2)N2CCN(C)CC2)cc1 (configuration not stated)	18.2	14.8*	0.0	-4.2	-0.3	·	39.3*	4.4	16.9*
COc1ccccc1C(=O)NC(=O)COC(=O)Cc1n[nH]c(=O)c2ccccc12	8.4	-0.5	-0.1	-0.1	0.2	-4.8	·	·	·
C/C(=C1/SC(=S)N(CCC(=O)O)C1=O)c1ccc(O)cc1	3.8	25.9*	0.0	-2.0	1.0	-11.7	64.1*	2.5	24.5*
CCOC(=O)N(C)c1c(CC)nc2c(OCc3ccccc3OC)cccn12	-0.7	-0.4	0.7	-0.7	·	-8.8	·	·	·
CCOC1=C2CN(S(=O)(=O)c3ccc(C)cc3)C(c3cccc(Cl)c3)CC2NC(c2ccccc2)C1 (configuration not stated)	·	-0.1	0.6	·	·	·	·	·	·
Cc1ccc(NC(=O)CN(C)C(=O)c2ccc(-n3cncn3)c([N+](=O)[O-])c2)cc1	0.8	10.2*	0.0	-0.2	0.0	2.0	38.3*	-1.2	15.9
O=C(NCc1nc2ccccc2[nH]1)C1=C[C@H](c2ccc(C(F)(F)F)cc2)C[C@H](OCc2ccc(CO)cc2)O1	6.1	18.1*	1.0	0.9	10.6	-0.4	48.5*	-2.9	30.1*
CCc1nc2ccc(C(=O)Nc3cccc(OCC(=O)N(C)C)c3)cn2c1N(C=O)Cc1ccc(OC)cc1	6.9	-0.4	0.0	-0.3	·	-3.7	·	·	·
